For data set [1], the species on record is Homo sapiens. Kind of data set: Selectivity ratio of IC50 for recombinant his6-tagged DPP8 (unknown origin) to IC50 for recombinant his6-tagged DPP4 (unknown origin). In short, it runs like this:
(§1)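 His6-tagged DPP4, DPP8 and DPP9 were expressed in High Five insect cells by baculovirus and purified on Ni-NTA. Activity was followed continuously by fluorescence of AMC released from Ala-Pro-AMC (ex 355/em 460 nm). DPP4 ran at 50 pmol/L enzyme in HEPES pH 7.5 with 0.1 mg/mL BSA; DPP8 and DPP9 ran at pH 8.0. IC50s came from quadruplicate sigmoidal variable-slope fits, and the ratio is the IC50 ratio.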

The species entered for data set [2] is Homo sapiens. The experiment in a line: Selectivity ratio of IC50 for recombinant his6-tagged DPP9 (unknown origin) to IC50 for recombinant his6-tagged DPP4 (unknown origin). In short, it runs like this:
as §1

A further data set addresses Dipeptidyl peptidase 9 (Homo sapiens, UniProt Q86TI2). The experiment in a line: Inhibition of recombinant his6-tagged DPP9 (unknown origin) expressed in baculovirus expression system using Ala-pro-AMC as substrate by fluorometric analysis.
In a further data set the target is Dipeptidyl peptidase 8 (Homo sapiens, UniProt Q6V1X1). Kind of data set: Inhibition of recombinant his6-tagged DPP8 (unknown origin) expressed in baculovirus expression system using Ala-pro-AMC as substrate by fluorometric analysis.
Dipeptidyl peptidase 8, sequence (Q6V1X1 whole entry): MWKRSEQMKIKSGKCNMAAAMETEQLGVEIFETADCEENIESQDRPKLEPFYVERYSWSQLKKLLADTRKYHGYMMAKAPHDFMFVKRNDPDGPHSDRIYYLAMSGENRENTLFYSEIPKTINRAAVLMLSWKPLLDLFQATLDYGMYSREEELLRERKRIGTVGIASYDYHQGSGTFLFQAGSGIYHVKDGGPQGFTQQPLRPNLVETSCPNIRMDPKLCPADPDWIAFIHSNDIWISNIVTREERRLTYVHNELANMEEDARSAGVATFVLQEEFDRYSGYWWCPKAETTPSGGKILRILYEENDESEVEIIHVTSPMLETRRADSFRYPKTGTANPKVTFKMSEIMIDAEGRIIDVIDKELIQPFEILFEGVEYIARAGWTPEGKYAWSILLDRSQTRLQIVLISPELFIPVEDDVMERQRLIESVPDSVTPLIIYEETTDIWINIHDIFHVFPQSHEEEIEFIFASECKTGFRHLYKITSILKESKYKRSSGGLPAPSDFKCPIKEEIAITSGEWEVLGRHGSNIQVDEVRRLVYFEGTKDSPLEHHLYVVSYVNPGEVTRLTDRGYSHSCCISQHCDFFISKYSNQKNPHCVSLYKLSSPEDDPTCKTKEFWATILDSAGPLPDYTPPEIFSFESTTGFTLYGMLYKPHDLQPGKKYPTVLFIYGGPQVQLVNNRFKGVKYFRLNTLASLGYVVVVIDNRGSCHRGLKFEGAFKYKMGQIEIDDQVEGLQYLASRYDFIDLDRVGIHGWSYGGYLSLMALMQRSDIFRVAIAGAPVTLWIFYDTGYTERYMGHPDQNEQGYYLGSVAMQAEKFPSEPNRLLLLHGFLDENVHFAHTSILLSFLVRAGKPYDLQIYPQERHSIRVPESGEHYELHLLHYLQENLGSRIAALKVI
In a further data set the target is Dipeptidyl peptidase 4 (Homo sapiens, UniProt P27487). The experiment in a line: Inhibition of recombinant his6-tagged DPP4 (unknown origin) expressed in baculovirus expression system using Ala-pro-AMC as substrate by fluorometric analysis.
Dipeptidyl peptidase 4, sequence (P27487 whole entry): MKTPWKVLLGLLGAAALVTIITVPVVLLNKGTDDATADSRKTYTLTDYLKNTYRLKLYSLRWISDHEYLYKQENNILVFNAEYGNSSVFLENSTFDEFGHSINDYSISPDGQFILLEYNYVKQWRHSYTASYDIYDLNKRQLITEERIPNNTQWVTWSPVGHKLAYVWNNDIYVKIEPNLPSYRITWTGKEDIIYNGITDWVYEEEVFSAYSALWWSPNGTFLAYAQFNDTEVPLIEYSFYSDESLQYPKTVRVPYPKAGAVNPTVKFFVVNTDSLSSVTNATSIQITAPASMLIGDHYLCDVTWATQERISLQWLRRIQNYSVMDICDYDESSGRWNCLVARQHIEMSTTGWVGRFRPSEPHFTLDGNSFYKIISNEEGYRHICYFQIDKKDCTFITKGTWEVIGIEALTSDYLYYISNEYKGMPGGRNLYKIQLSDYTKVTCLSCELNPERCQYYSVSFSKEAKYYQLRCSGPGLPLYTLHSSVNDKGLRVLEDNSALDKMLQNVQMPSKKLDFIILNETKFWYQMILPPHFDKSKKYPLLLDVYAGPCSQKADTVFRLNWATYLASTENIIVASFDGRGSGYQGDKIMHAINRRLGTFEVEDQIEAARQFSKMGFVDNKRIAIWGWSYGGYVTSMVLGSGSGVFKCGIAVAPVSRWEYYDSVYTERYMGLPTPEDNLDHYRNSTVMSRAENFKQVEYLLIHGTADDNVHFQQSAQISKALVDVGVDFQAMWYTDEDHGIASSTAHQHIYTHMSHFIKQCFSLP
The next data set concerns the target CYP2C9 (Homo sapiens, UniProt P11712). The experiment in a line: Inhibition of CYP2C9 (unknown origin) at 100 uM relative to control. Format: ADME.
The target of another data set is Cytochrome P450 3A4 (Homo sapiens, UniProt P08684). Kind of data set: Inhibition of CYP3A4 (unknown origin). Format: ADME.
Cytochrome P450 3A4, sequence (P08684 whole entry): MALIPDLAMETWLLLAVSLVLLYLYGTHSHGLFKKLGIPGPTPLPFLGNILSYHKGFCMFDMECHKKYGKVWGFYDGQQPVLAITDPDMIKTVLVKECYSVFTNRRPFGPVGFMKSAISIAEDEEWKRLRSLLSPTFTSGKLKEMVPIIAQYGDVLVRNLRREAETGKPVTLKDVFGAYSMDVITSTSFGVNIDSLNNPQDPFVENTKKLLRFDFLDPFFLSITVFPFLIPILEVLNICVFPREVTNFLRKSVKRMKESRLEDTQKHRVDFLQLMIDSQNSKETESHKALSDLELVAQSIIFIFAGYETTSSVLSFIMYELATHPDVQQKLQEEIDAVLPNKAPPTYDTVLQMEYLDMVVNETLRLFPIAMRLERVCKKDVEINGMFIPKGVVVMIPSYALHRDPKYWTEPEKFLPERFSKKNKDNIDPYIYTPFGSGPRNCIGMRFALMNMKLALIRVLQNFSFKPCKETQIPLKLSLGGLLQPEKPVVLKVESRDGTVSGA
The nature of data set [3]: Oral bioavailability in Sprague-Dawley rat at 20 mg/kg. The class given is ADME, organism-based. The following applies: in vivo. An outline of the steps:
(§2)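 Sprague-Dawley rats were dosed orally or intravenously, and blood was sampled after dosing. Plasma was separated by centrifugation and deproteinized with methanol containing an internal standard. The supernatant was diluted with methanol, centrifuged again and quantified by LC/MS/MS.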

A short description of data set [4]: Apparent clearance in Sprague-Dawley rat at 5 mg/kg, iv. Format: ADME, organism-based. Set-up: dose 5 mg/kg, route intravenous. The following applies: in vivo, read-out: CL(app) (converted). In short, it runs like this:
as §2

A short description of data set [5]: Half life in Sprague-Dawley rat at 5 mg/kg, iv. Format: ADME, organism-based. The arrangement: dose 5 mg/kg, route intravenous. The following applies: in vivo. In short, it runs like this:
as §2

Data set [6] can be described thus: Half life in Sprague-Dawley rat at 20 mg/kg, po. Particulars: in vivo. The arrangement: dose 20 mg/kg, route oral. Format: ADME, organism-based. An outline of the steps: as §2
The nature of data set [7]: Mean residence time in Sprague-Dawley rat at 5 mg/kg, iv. The class given is ADME, organism-based. Set-up: dose 5 mg/kg, route intravenous. The following applies: in vivo. An outline of the steps:
as §2

Data set [8] in a line: Mean residence time in Sprague-Dawley rat at 20 mg/kg, po. The arrangement: dose 20 mg/kg, route oral. The following applies: in vivo. The class given is ADME, organism-based. An outline of the steps: as §2
Data set [9] in a line: AUC (0 to infinity) in Sprague-Dawley rat at 5 mg/kg, iv. Particulars: plasma. Set-up: time infinity, dose 5 mg/kg, route intravenous. Format: ADME, organism-based. In short, it runs like this: as §2
Data set [10] can be described thus: AUC (0 to infinity) in Sprague-Dawley rat at 20 mg/kg, po. The arrangement: time infinity, dose 20 mg/kg, route oral. Particulars: plasma. The class given is ADME, organism-based. In short, it runs like this:
as §2

Data set [11] can be described thus: AUC (0 to t) in Sprague-Dawley rat at 5 mg/kg, iv. Format: ADME, organism-based. Set-up: dose 5 mg/kg, route intravenous. The following applies: plasma. An outline of the steps: as §2
A short description of data set [12]: AUC (0 to t) in Sprague-Dawley rat at 20 mg/kg, po. The class given is ADME, organism-based. The arrangement: dose 20 mg/kg, route oral. The following applies: plasma. An outline of the steps:
as §2

Data set [13] in a line: Cmax in Sprague-Dawley rat at 5 mg/kg, iv. Format: ADME, organism-based. Set-up: dose 5 mg/kg, route intravenous. Particulars: in vivo. In short, it runs like this:
as §2

The nature of data set [14]: Cmax in Sprague-Dawley rat at 20 mg/kg, po. The arrangement: dose 20 mg/kg, route oral. Particulars: in vivo. The class given is ADME, organism-based. An outline of the steps:
as §2

Data set [15] in a line: Tmax in Sprague-Dawley rat at 5 mg/kg, iv. The class given is ADME, organism-based. The following applies: in vivo. The arrangement: dose 5 mg/kg, route intravenous. An outline of the steps: as §2
A short description of data set [16]: Tmax in Sprague-Dawley rat at 20 mg/kg, po. Format: ADME, organism-based. The arrangement: dose 20 mg/kg, route oral. Particulars: in vivo. An outline of the steps:
as §2

The subject of data set [17] is Mus musculus. The experiment in a line: Antidiabetic activity in ICR mouse assessed as decrease in blood glucose AUC (0 to 120 mins) administered for 30 mins prior to glucose challenge measured after 4 hrs by OGTT. The class given is functional, organism-based. An outline of the steps: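 ICR mice fasted 16 h, then given a single dose of 15 or 50 mg/kg; vehicle 0.5% methylcellulose (10 mL/kg), LAF237 30 mg/kg as positive control. Oral glucose 2.5 g/kg given 30 min after dosing (legend says 4 h). Blood glucose read at 0, 15, 30, 60, 90, 120 min for AUC0–120. Mean ± SE, n = 10; Student's t-test.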

For data set [18], the system named is Mus musculus. The experiment in a line: Antidiabetic activity in ICR mouse assessed as decrease in blood glucose AUC (0 to 120 mins) at 50 mg/kg administered for 30 mins prior to glucose challenge measured after 4 hrs by OGTT relative to vehicle-treated control. Set-up: scale not given: the % may be the effect or the level left. The class given is functional. An outline of the steps:
(§3)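 ICR mice were fasted 16 h and given one dose in 0.5% methylcellulose vehicle (10 mL/kg). An oral glucose load of 2.5 g/kg followed; methods state 30 min after dosing, the figure legend 4 h.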

Data set [19] has as its system Mus musculus. The experiment in a line: Antidiabetic activity in ICR mouse assessed as decrease in blood glucose AUC (0 to 120 mins) at 15 mg/kg administered for 30 mins prior to glucose challenge measured after 4 hrs by OGTT relative to vehicle-treated control. The class given is functional. The arrangement: scale not given: the % may be the effect or the level left. An outline of the steps: as §3

The structures appear in SMILES notation.

Dipeptidyl peptidase 9, sequence (Q86TI2 whole entry): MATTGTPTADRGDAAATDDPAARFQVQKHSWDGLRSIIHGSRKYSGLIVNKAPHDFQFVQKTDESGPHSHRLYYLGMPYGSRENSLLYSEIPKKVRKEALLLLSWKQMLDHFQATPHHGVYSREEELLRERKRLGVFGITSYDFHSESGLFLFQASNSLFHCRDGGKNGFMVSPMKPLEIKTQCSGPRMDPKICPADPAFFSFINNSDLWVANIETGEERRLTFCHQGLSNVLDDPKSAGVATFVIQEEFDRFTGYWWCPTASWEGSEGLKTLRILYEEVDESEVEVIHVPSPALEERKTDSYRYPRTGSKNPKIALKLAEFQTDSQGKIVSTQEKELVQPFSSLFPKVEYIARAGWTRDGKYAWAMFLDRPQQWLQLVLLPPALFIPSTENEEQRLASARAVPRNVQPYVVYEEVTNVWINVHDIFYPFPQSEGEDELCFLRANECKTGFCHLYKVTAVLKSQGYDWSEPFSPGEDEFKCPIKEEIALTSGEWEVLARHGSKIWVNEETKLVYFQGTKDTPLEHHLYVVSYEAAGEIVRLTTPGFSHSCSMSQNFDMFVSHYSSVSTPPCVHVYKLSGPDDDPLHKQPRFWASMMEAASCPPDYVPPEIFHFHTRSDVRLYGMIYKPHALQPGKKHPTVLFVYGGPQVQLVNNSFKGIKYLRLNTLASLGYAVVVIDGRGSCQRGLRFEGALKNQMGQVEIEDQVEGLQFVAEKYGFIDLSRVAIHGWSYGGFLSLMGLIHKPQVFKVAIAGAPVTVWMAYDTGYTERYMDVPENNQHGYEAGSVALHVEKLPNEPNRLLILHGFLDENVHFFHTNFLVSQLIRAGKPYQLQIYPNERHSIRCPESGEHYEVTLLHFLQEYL
CYP2C9, sequence (P11712 whole entry): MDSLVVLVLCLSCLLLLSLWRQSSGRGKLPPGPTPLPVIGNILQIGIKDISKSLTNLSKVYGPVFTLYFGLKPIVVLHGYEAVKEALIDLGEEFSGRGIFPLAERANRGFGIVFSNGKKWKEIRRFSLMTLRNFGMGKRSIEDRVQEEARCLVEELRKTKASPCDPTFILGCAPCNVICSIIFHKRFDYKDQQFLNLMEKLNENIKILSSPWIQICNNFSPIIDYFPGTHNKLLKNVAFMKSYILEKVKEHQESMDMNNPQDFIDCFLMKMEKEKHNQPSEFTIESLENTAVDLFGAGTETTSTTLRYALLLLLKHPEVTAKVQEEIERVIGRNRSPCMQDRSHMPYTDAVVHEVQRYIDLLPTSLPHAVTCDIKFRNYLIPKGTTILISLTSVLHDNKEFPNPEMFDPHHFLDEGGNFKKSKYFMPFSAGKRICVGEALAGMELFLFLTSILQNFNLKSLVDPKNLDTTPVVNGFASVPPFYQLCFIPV

As a reminder, the IC50 is the concentration needed to halve the response being measured. As to `N#C[C@@H]1CCCN1C(=O)[C@@H](N)Cc1ccoc1`, the Ratio IC50 in the data set listed under Homo sapiens [1] and in the data set listed under Homo sapiens [2] was more than 2.5 throughout. Further, the IC50 was more than 288 µM at Dipeptidyl peptidase 9, more than 288 µM at Dipeptidyl peptidase 8 and 114 µM on Dipeptidyl peptidase 4.
Turning to `N#C[C@@H]1CCCN1C(=O)[C@@H](N)Cc1ccccn1`, the results for the IC50 at Dipeptidyl peptidase 9 and on Dipeptidyl peptidase 8 were 144 µM and 125 µM, respectively.
For orientation: inhibition means the change of the read-out against control, counted positive when it falls. By bioavailability is commonly meant the share of a dose that reaches the circulation, judged against a reference dose that is usually intravenous. The term half-life denotes how long it takes for the measured level to halve. As usually defined, the MRT is a mean duration of stay, worked out from the concentration-time curve. As a reminder, the AUC(0-inf) is the area under the concentration-time curve extrapolated to infinity. What is called AUC(0-t) is the area under the concentration-time curve up to a stated or last time point. One may read the Cmax as the highest concentration seen after dosing. As a reminder, the Tmax is the time at which the peak concentration occurs. Consider `N#C[C@@H]1C[C@H](F)CN1C(=O)[C@@H](N)Cc1cc2c(cc1Br)OCO2`, for which the inhibition at 100 µM against CYP2C9 is -20.3%. The same molecule returned an IC50 at Cytochrome P450 3A4 of 2.2 µM. This molecule yielded a bioavailability in [3] of 16.8%. Further, the clearance in data set [4] is 43.5 mL/min/kg. The half-life was 37.8 min in data set [5] and 218 min in data set [6]. The MRT amounted to 33 min in data set [7] and 189 min in data set [8]. The figures for the AUC(0-inf) in data set [9] and in data set [10] were 1920 ng·h/mL and 1580 ng·h/mL, respectively. Besides, the AUC(0-t) is 1920 ng·h/mL in data set [11] and 1290 ng·h/mL in [12]. Moreover, the highest concentration (Cmax) in data set [13] stood at 2030 ng/mL; in data set [14] it was 2200 ng/mL. Besides, the Tmax in data set [15] and in data set [16] was 18 min in each case. The Activity entry in the data set with Mus musculus [17] is “Dose-dependent effect”; with Mus musculus [18] it was 23.6%; in the data set with Mus musculus [19] it was 12.2%.
